Legend:
HIV-1NL4-3 = HIV-1NL4-3 replication inhibition assay in MT-4 lymphocytes; format: cell-based; settings: HIV-1NL4-3 infected MT-4 cells
How it was run: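 MT-4 cells infected with HIV-1 NL4-3 variants at a multiplicity of infection of 0.01, in a microtiter-plate replication screen.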

[1] = tested on: PC3 (human prostate cancer); experiment: MTT cytotoxicity assay, PC3; format: cell-based; settings: 48 h, means of three experiments, NA = no activity
[2] = target: T1, rabbit muscle glycogen phosphorylase a (RMGPa) (Oryctolagus cuniculus, UniProt P00489); experiment: Inhibition of rabbit muscle glycogen phosphorylase a; format: biochemical; settings: for GP inhibitory potency relative to betulin (3): fold more potent than 3
T1 sequence (P00489 1-843): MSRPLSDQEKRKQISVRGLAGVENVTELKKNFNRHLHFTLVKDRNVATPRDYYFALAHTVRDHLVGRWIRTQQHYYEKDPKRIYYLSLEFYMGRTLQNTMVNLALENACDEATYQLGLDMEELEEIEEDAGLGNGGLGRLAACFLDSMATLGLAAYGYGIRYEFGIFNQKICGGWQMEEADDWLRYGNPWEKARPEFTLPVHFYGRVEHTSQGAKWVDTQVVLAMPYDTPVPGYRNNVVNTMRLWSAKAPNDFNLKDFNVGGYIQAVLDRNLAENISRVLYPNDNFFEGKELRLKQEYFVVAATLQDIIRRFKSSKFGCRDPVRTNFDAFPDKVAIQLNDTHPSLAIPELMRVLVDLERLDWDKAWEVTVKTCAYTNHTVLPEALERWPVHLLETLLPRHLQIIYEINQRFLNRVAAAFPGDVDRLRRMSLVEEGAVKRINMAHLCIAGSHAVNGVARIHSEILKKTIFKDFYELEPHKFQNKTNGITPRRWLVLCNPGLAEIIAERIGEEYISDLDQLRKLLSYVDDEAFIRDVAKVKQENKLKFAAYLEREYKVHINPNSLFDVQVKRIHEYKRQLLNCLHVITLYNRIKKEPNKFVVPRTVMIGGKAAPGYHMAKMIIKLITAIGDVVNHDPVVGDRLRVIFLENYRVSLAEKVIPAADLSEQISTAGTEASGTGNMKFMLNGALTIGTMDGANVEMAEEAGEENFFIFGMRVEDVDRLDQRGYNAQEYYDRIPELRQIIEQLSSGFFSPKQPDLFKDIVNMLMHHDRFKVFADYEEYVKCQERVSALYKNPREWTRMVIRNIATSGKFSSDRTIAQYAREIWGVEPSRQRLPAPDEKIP

HIV-1IIIB = HIV-1IIIB infected C8166 cell lines; cited from earlier work
[3] = tested on: A549 (human lung carcinoma); experiment: MTT cytotoxicity assay, A549; format: cell-based; settings: 48 h
[4] = tested on: MCF-7 (human breast cancer); experiment: MTT cytotoxicity assay, MCF-7; format: cell-based; settings: 48 h

Structure (SMILES): C=C(C)[C@@H]1CC[C@]2(C(=O)O)CC[C@]3(C)[C@H](CC[C@@H]4[C@@]5(C)[C@@H](C(=O)O)[C@H](O)C(C)(C)[C@@H]5CC[C@]43C)[C@@H]12 [Compound 2a, ceanothic acid]
- anti-HIV-1 activity (result in words) (HIV-1NL4-3): no anti-HIV-1 activity

Structure (SMILES): C=C(C)[C@@H]1CC[C@]2(COC(c3ccccc3)(c3ccccc3)c3ccccc3)CC[C@]3(C)[C@H](CC[C@@H]4[C@@]5(C)[C@H](C(=O)OC)[C@H](OC(C)=O)C(C)(C)[C@@H]5CC[C@]43C)[C@@H]12 [Compound 9]
- IC50 ±SD, cytotoxic activity, PC3 [1]: inactive

Structure (SMILES): C=C(C)[C@@H]1CC[C@]2(CO)CC[C@]3(C)[C@H](CC[C@@H]4[C@@]5(C)CC[C@H](O)C(C)(C)[C@@H]5CC[C@]43C)[C@@H]12 [Compound 3, betulin]
- anti-HIV-1 activity (result in words) (HIV-1NL4-3): did not exhibit significant antiviral activity

Structure (SMILES): C=C(C)[C@@H]1CC[C@]2(COC(c3ccccc3)(c3ccccc3)c3ccccc3)CC[C@]3(C)[C@H](CC[C@@H]4[C@@](C)(CC(=O)O)[C@H](C(C)(C)C(=O)O)CC[C@]43C)[C@@H]12 [Compound 5]
- GP inhibitory potency relative to betulin (3) [2]: ~200 fold
- GP inhibitory potency relative to compound 6 ([2]; fold more potent than 6): 14 fold

Structure (SMILES): C=C(C)[C@@H]1CC[C@]2(C(=O)O)CC[C@]3(C)[C@H](CC[C@@H]4[C@@]5(C)[C@H](C(=O)O)[C@H](O)C(C)(C)[C@@H]5CC[C@]43C)[C@@H]12 [Compound 1, Epiceanothic acid]
- EC50, anti-HIV-1 replication activity (HIV-1IIIB): < 0.064 µg/mL
- decrease of cytotoxic activity against A549 compared with 12 [3]: more than 20 fold
- decrease of cytotoxic activity against MCF-7 compared with 12 [4]: more than 20 fold

Structure (SMILES): C=C(C)[C@@H]1CC[C@]2(COC(c3ccccc3)(c3ccccc3)c3ccccc3)CC[C@]3(C)[C@H](CC[C@@H]4[C@@]5(C)[C@H](C(=O)OC)[C@H](O)C(C)(C)[C@@H]5CC[C@]43C)[C@@H]12 [Compound 8]
- IC50 ±SD, cytotoxic activity, PC3 [1]: inactive

Structure (SMILES): C=C(C)[C@@H]1CC[C@]2(COC(c3ccccc3)(c3ccccc3)c3ccccc3)CC[C@]3(C)[C@H](CC[C@@H]4[C@@](C)(CC(=O)OC)[C@H](C(C)(C)C(=O)OC)CC[C@]43C)[C@@H]12 [Compound 6]
- GP inhibitory potency relative to betulin (3) [2]: 14 fold

Reference: publication PMC3010304 (Bioorganic & medicinal chemistry letters, 2010)
